Data on 12 molecules can be found in ChEMBL document CHEMBL1212899, “Strategies for recognition of stem-loop RNA structures by synthetic ligands: application to the HIV-1 frameshift stimulatory sequence” (J Med Chem, 2010).

Data set [1] has as its target Nucleic Acid. Kind of data set: Binding affinity to HIV1 frameshift-stimulating RNA by fluorescence titration. Type of data set: nucleic-acid assay, Human immunodeficiency virus 1. In short, it runs like this: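 5′-Cy3-labelled HIV-1 FSS RNA (400 or 500 nM) in 1X PBS pH 7.2 was heated to 65 °C for 4 min, then MgCl2 was added. Compound was titrated in over 100 nM–10 μM, with at least 10 min equilibration per step. Cy3 emission at 564.1 nm was dilution-corrected, and ΔFU was fit to a 1:1 model with ligand depletion to give KD. At least 2 titrations were run.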

Data set [2] can be described thus: Dissociation constant Kd of the compound. In kind it is physicochemical.
Data set [3] has as its target Nucleic Acid. Kind of data set: Binding affinity to HIV1 frameshift-stimulating RNA by fluorescence titration in presence of yeast tRNA. Type of data set: nucleic-acid assay, Human immunodeficiency virus 1. In short, it runs like this: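 Cy3-labelled HIV-1 FSS RNA was premixed with yeast total tRNA competitor (8 or 16 μM) in 1X PBS pH 7.2 with MgCl2, then titrated with compound. Fluorescence was read at 564.1 nm after at least 10 min equilibration per addition. Dilution-corrected ΔFU was fit to a 1-site ligand-depletion model for KD.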

Data set [4] in a line: Cytotoxicity against human fibroblast up to 10 uM. Type of data set: cell-based. To be noted: in the assay text read “up to 1 mM” for “up to 10 uM”. In short, it runs like this: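 Human fibroblasts were grown in DMEM with 5% FBS at 37 °C and 5% CO2, seeded at 3.2 × 10^4 cells/well, and grown 48 h to about 80% confluence. Cells were exposed to compound in DMEM for 24 h, with mitomycin C as control. MTT was added for 4 h, formazan was dissolved in isopropanol, and absorbance was read at 600 nm.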

For `CCc1nc2ccccc2cc1C(=O)N[C@@H](CSSC[C@H](NC(=O)c1cc2ccccc2nc1CC)C(=O)N1CCC[C@H]1C(=O)N[C@@H](Cc1ccccc1)C(=O)NCCCN)C(=O)N1CCC[C@H]1C(=O)N[C@@H](Cc1ccccc1)C(=O)NCCCN`, the values for the Kd (on Nucleic Acid [1] (read-out: Kd); in data set [2]; on Nucleic Acid [3] (read-out: Kd)) were 350 nM, 7880 nM and 200 nM, respectively.

In the case of `CCc1nc2cc3c(cc2cc1C(=O)N[C@@H](CSSC[C@H](NC(=O)c1cc2cc4c(cc2nc1CC)OCO4)C(=O)N1CCC[C@H]1C(=O)N[C@@H](Cc1ccccc1)C(=O)NCCCN)C(=O)N1CCC[C@H]1C(=O)N[C@@H](Cc1ccccc1)C(=O)NCCCN)OCO3`, the Kd (in general, the free concentration of one partner at which half of the binding sites on the other are occupied at equilibrium, for simple one-to-one binding) on Nucleic Acid [1] (read-out: Kd) came out at 1420 nM.

As to `Cc1nc2ccccc2cc1C(=O)N[C@@H](CSSC[C@H](NC(=O)c1cc2ccccc2nc1C)C(=O)N1CCC[C@H]1C(=O)N[C@@H](Cc1ccccc1)C(=O)NCCCN)C(=O)N1CCC[C@H]1C(=O)N[C@@H](Cc1ccccc1)C(=O)NCCCN`, the dissociation constant (Kd) at Nucleic Acid [1] (read-out: Kd) was 430 nM.

Molecule `NC[C@@H]1O[C@H](O[C@H]2[C@@H](O)[C@H](O[C@@H]3[C@@H](O)[C@H](N)C[C@H](N)[C@H]3O[C@H]3O[C@H](CN)[C@@H](O)[C@H](O)[C@H]3N)O[C@@H]2CO)[C@H](N)[C@@H](O)[C@@H]1O` [FRAMYCETIN] showed a Kd in data set [2] of 2600 nM.

For the molecule `CCc1nc2ccccc2cc1C(=O)N[C@@H](C/C=C/C[C@H](NC(=O)c1cc2ccccc2nc1CC)C(=O)N1CCC[C@H]1C(=O)N[C@@H](Cc1ccccc1)C(=O)NCCCN)C(=O)N1CCC[C@H]1C(=O)N[C@@H](Cc1ccccc1)C(=O)NCCCN`, the dissociation constant (Kd) at Nucleic Acid [1] (read-out: Kd) turned out to be 330 nM; in data set [2] it was 11200 nM; at Nucleic Acid [3] (read-out: Kd), 390 nM.

Regarding `CCc1nc2ccccc2cc1C(=O)O`, the dissociation constant Kd was 290 nM on Nucleic Acid [1] (read-out: Kd) and “Not Active” with Nucleic Acid [3].

`NCCCNC(=O)[C@H](Cc1ccccc1)NC(=O)[C@@H]1CCCN1C(=O)[C@H](CSSC[C@H](NC(=O)c1ccc2c(c1)C(=O)c1ccccc1C2=O)C(=O)N1CCC[C@H]1C(=O)N[C@@H](Cc1ccccc1)C(=O)NCCCN)NC(=O)c1ccc2c(c1)C(=O)c1ccccc1C2=O`: the equilibrium dissociation constant (Kd) at Nucleic Acid [1] (read-out: Kd) came out at 230 nM.

Consider `NCCCNC(=O)[C@H](Cc1ccccc1)NC(=O)[C@@H]1CCCN1C(=O)[C@@H](N)CSSC[C@H](N)C(=O)N1CCC[C@H]1C(=O)N[C@@H](Cc1ccccc1)C(=O)NCCCN`, for which the dissociation constant (Kd) result in the data set with Nucleic Acid [1] is listed as “Not Active”.

`CCc1nc2ccccc2cc1C(=O)N[C@@H](C/C=C\C[C@H](NC(=O)c1cc2ccccc2nc1CC)C(=O)N1CCC[C@H]1C(=O)N[C@@H](Cc1ccccc1)C(=O)NCCCN)C(=O)N1CCC[C@H]1C(=O)N[C@@H](Cc1ccccc1)C(=O)NCCCN`: the results for the dissociation constant (Kd) (at Nucleic Acid [1] (read-out: Kd); in data set [2]; at Nucleic Acid [3] (read-out: Kd)) were 180 nM, 4660 nM and 260 nM, respectively. For the same molecule, the Activity entry in data set [4] is “Non-toxic”.

In the case of `C=CC[C@H](NC(=O)c1cc2ccccc2nc1CC)C(=O)N1CCC[C@H]1C(=O)N[C@@H](Cc1ccccc1)C(=O)NCCCN`, the figures for the Kd at Nucleic Acid [1] (read-out: Kd) and in the data set with Nucleic Acid [3] were 470 nM and “Not Active”, respectively.

Regarding `CCc1nc2ccccc2cc1C(=O)N[C@@H](CCCC[C@H](NC(=O)c1cc2ccccc2nc1CC)C(=O)N1CCC[C@H]1C(=O)N[C@@H](Cc1ccccc1)C(=O)NCCCN)C(=O)N1CCC[C@H]1C(=O)N[C@@H](Cc1ccccc1)C(=O)NCCCN`, the figures for the Kd (on Nucleic Acid [1] (read-out: Kd); in data set [2]; on Nucleic Acid [3] (read-out: Kd)) were 1270 nM, 12300 nM and 1410 nM, respectively.

As to `NCCCNC(=O)[C@H](Cc1ccccc1)NC(=O)[C@@H]1CCCN1C(=O)[C@H](CSSC[C@H](NC(=O)c1cnc2ccccc2c1)C(=O)N1CCC[C@H]1C(=O)N[C@@H](Cc1ccccc1)C(=O)NCCCN)NC(=O)c1cnc2ccccc2c1`, the equilibrium dissociation constant (Kd) at Nucleic Acid [1] (read-out: Kd) worked out at 650 nM.
